# Data from ChEMBL document CHEMBL3822395, “2-Aryl-3-(2-morpholinoethyl)thiazolidin-4-ones: Synthesis, anti-inflammatory in vivo, cytotoxicity in vitro and molecular docking studies” (Eur J Med Chem, 2016).
# Active and inactive are the calls of the source. The rule behind the calls is not given here.
# What was measured:
# [1] = test system: Mus musculus; assay: Antiinflammatory activity in BALB/c mouse ear assessed as inhibition of croton oil-induced ear swelling up to 333 mg/kg administered topically on ear measured at 6 hrs relative to control; assay type: functional, organism-based
# How it was run: (§1)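 Male BALB/c mice, 3 per group, dosed at 33–333 mg/Kg. Ears were checked at 6 h for heat, redness and swelling against a croton oil-induced control (2 μg/ear in acetone).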
# [2] = Cytotoxicity against African green monkey Vero cells assessed as cell viability at 1000 ug/ml by MTT assay; assay type: cell-based; details: chlorocebus sabaeus, read-out: Activity
# How it was run: (§2)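 Vero cells were seeded at 2×10^6 cells mL⁻¹ in E-MEM with 10% FBS and antibiotics, then left to attach for 24 h and 48 h before treatment. Dilutions were 62.5–1000 µg/mL in E-MEM. After a PBS wash, cells got MTT 1 mg/mL for 4 h at 37 °C in the dark. Formazan was dissolved in DMSO and read at 540 nm. Viability % = AT/AC × 100. Three independent experiments.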
# [3] = test system: Mus musculus; assay: Antiinflammatory activity in BALB/c mouse ear assessed as inhibition of croton oil-induced heat in ear up to 333 mg/kg administered topically on ear measured at 6 hrs relative to control; assay type: functional, organism-based; how it was run: as §1
# [4] = test system: Mus musculus; assay: Antiinflammatory activity in BALB/c mouse assessed as inhibition of croton oil-induced ear edema at 166 mg/kg administered topically on ear measured at 6 hrs; assay type: functional; details: topical
# How it was run: (§3)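 Male BALB/c mice (25-35 g, mean 30 g), 3 per group. Ear edema induced with croton oil 2 μg/ear in acetone. Compounds were dosed at 33, 100, 166 and 333 mg/Kg, with indomethacin 33 mg/Kg as positive control. At 6 h a 6 mm ear punch was weighed and compared with untreated ears (edema index). Inhibition % = 100 × (1 − Vt/Vc) versus the control group.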
# [5] = Cytotoxicity against African green monkey Vero cells assessed as cell viability at 500 ug/ml by MTT assay; assay type: cell-based; details: chlorocebus sabaeus, read-out: Activity; how it was run: as §2
# [6] = Cytotoxicity against African green monkey Vero cells assessed as cell viability at 62.5 ug/ml by MTT assay; assay type: cell-based; details: chlorocebus sabaeus, read-out: Activity; how it was run: as §2
# [7] = test system: Mus musculus; assay: Antiinflammatory activity in BALB/c mouse ear assessed as inhibition of croton oil-induced ear redness up to 333 mg/kg administered topically on ear measured at 6 hrs relative to control; assay type: functional, organism-based; how it was run: as §1
# [8] = Cytotoxicity against African green monkey Vero cells assessed as cell viability at 125 ug/ml by MTT assay; assay type: cell-based; details: chlorocebus sabaeus, read-out: Activity; how it was run: as §2
# [9] = Cytotoxicity against African green monkey Vero cells assessed as cell viability at 250 ug/ml by MTT assay; assay type: cell-based; details: chlorocebus sabaeus, read-out: Activity; how it was run: as §2
# [10] = test system: Mus musculus; assay: Antiinflammatory activity in BALB/c mouse assessed as inhibition of croton oil-induced ear edema at 33 mg/kg administered topically on ear measured at 6 hrs; assay type: functional; details: topical; how it was run: as §3
SMILES,inhibition [1],viability at 1000 ug/ml [2] [%],inhibition [3],inhibition in vivo at 166 mg/kg [4] [%],viability at 500 ug/ml [5] [%],viability at 62.5 ug/ml [6] [%],inhibition [7],viability at 125 ug/ml [8] [%],viability at 250 ug/ml [9] [%],inhibition in vivo at 33 mg/kg [10] [%]
O=C1CSC(c2ccc(F)cc2)N1CCN1CCOCC1 (centres undefined),Active,89,Active,39,91,100,Active,100,100,–
COc1ccc2c(c1)c(CC(=O)O)c(C)n2C(=O)c1ccc(Cl)cc1 [INDOMETHACIN],–,–,–,–,–,–,–,–,–,58
O=C1CSC(c2cccc([N+](=O)[O-])c2)N1CCN1CCOCC1 (centres undefined),Active,92,Active,48,92,100,Active,100,100,–
COc1ccc(C2SCC(=O)N2CCN2CCOCC2)cc1 (centres undefined),Active,89,Active,54,90,100,Active,100,100,–
O=C1CSC(c2ccccc2[N+](=O)[O-])N1CCN1CCOCC1 (centres undefined),Active,83,Active,50,91,98,Active,98,98,–
Cc1ccc(C2SCC(=O)N2CCN2CCOCC2)cc1 (centres undefined),Active,73,Active,42,76,87,Active,87,80,–
O=C1CSC(c2ccc(Cl)cc2)N1CCN1CCOCC1 (centres undefined),Active,74,Active,44,76,87,Active,87,87,–
O=C1CSC(c2ccc(O)cc2)N1CCN1CCOCC1 (centres undefined),Active,73,Active,45,79,83,Active,83,83,–
